Results published in ChEMBL document CHEMBL1125582, “4-hydroxythiazole inhibitors of 5-lipoxygenase” (J Med Chem, 1991).
Values belong to the molecule of their own block, whether it stands above or below them. The source made the active and inactive calls. The calls are words filed in the database; no cut-off is given here.

How the values were obtained:
[1] = biological target: T1, Polyunsaturated fatty acid 5-lipoxygenase (Rattus norvegicus, UniProt P12527); experiment: In vitro inhibition of 5-lipoxygenase (5-lo) from the 20000 g supernatant of RBI-1 cells; format: cell-based
T1 sequence (P12527 whole entry): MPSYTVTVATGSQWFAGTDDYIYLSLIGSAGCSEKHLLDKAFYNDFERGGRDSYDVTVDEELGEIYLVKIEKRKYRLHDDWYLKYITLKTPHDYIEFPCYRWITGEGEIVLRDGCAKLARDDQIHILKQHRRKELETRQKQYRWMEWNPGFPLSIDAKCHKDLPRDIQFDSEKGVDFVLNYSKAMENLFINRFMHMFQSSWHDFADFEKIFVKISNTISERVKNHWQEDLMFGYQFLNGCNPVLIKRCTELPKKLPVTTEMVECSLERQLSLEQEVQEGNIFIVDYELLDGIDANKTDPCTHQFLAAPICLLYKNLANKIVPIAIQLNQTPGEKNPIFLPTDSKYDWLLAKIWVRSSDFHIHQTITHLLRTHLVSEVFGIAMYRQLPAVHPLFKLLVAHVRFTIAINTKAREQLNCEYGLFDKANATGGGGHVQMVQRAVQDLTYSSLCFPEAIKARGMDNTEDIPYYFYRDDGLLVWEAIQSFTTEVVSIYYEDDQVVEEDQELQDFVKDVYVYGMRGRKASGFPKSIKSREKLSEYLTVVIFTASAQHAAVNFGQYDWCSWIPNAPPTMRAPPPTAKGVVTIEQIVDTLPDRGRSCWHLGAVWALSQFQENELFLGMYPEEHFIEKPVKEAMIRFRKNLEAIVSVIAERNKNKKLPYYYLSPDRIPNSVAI

[2] = biological target: T1, Polyunsaturated fatty acid 5-lipoxygenase; experiment: Inhibition of 5-lipoxygenase (5-lo) in intact rat polymorphonuclear leukocyte RPMNL
Outline: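 Pleural PMNL from carrageenan-injected male Sprague-Dawley rats (200-250 g). Erythrocytes lysed with water, cells washed and held in HEPES/Earle's salts pH 7.0 with 1 mg/mL BSA. 5×10^6 cells preincubated 15 min at 37 °C with compound or DMSO (final 2%). Stimulated with A23187 (final 8.3 μM) for 10 min, stopped on ice. Methanol extracts assayed for LTB₄ by HPLC.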

[3] = biological target: T2, Polyunsaturated fatty acid 5-lipoxygenase (Rattus norvegicus) (UniProt P12527); experiment: The compound was tested for the in vitro inhibition of 5-lipoxygenase (5-lo) from the 20000 g supernatant of RBI-1 cells measured at a concentration of 30 uM; format: cell-based
T2 sequence (whole entry): T1 sequence (P12527 whole entry)
Outline: (§1)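 20000g supernatant of homogenized RBL-1 cells (7.5 × 10⁶ cell equiv/mL) preincubated 20 min at 37 °C with inhibitor or 2% Me₂SO vehicle in pH 6.8 BES/PIPES buffer with EDTA, NaCl, 0.7 mM CaCl₂. Reaction started with 66 μM [¹⁴C]arachidonic acid. [¹⁴C]-5-HETE counted by scintillation, corrected for [³H]-5-HETE recovery.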

[4] = system: cyclooxygenase (Ovis aries); experiment: The compound was tested for the in vitro inhibition of Prostaglandin G/H synthase of sheep seminal vesicle at a concentration of 30 uM
[5] = system: 15-lipoxygenase (Glycine max); experiment: The compound was tested for the in vitro inhibition of 15-lipoxygenase of soybean at a concentration of 10 uM; settings: at 10 µM
[6] = biological target: T3, Arachidonate 12-lipoxygenase (Rattus norvegicus) (UniProt Q02759); experiment: The compound was tested for the in vitro inhibition of platelet 12-lipoxygenase at a concentration of 100 uM
T3 sequence (whole entry): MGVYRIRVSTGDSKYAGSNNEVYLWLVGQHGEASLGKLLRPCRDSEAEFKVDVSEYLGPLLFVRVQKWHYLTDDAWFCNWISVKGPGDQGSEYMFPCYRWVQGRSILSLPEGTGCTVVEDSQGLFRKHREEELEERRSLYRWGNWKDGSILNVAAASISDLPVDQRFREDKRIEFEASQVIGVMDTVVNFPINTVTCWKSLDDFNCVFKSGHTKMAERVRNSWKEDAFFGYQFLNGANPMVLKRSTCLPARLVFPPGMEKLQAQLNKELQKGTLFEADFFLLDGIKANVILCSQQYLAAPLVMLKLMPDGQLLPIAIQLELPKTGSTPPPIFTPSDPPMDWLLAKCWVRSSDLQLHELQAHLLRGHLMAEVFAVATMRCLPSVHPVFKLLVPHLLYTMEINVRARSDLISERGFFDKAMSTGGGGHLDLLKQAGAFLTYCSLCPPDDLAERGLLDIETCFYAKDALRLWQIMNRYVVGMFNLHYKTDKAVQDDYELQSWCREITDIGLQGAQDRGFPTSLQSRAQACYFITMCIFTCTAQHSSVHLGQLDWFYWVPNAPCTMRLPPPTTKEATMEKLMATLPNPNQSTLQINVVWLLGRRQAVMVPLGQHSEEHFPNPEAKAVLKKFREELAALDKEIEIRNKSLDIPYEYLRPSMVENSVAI

[7] = system: 15-lipoxygenase (Glycine max); experiment: The compound was tested for the in vitro inhibition of 15-lipoxygenase of soybean at a concentration of 100 uM; settings: at 100 µM
[8] = biological target: T3, Arachidonate 12-lipoxygenase (Rattus norvegicus); experiment: The compound was tested for the in vitro inhibition of platelet 12-lipoxygenase at a concentration of 30 uM
[9] = biological target: T4, Polyunsaturated fatty acid 5-lipoxygenase (Homo sapiens, UniProt P09917); experiment: The compound was tested for the inhibition of 5-lipoxygenase (5-lo) in human whole blood (HWBL); format: tissue-based
T4 sequence (P09917 whole entry): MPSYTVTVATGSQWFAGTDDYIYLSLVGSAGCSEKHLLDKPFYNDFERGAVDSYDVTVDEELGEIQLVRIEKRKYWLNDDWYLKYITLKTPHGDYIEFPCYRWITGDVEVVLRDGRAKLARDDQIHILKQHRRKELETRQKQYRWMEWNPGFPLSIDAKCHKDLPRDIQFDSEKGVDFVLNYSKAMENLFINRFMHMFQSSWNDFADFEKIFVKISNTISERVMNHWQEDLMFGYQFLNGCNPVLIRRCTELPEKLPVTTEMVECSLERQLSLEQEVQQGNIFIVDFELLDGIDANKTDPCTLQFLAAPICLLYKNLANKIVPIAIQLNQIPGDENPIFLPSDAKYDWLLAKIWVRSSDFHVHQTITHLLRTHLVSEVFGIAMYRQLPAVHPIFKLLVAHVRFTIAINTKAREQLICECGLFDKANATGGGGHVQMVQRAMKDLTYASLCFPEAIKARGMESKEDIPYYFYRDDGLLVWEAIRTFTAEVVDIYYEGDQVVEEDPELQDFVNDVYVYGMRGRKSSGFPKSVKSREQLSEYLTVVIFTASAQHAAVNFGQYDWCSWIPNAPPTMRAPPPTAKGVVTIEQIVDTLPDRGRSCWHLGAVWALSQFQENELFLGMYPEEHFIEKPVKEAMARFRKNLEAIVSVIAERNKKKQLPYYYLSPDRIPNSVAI
Outline: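 Heparinized (20 units/mL) human blood preincubated 15 min at 37 °C with compound or vehicle. Challenged with A23187 in DMSO (final 50 μM) for 30 min, then chilled and centrifuged. Plasma extracted with 4 volumes methanol for at least 2 h at 3 °C. LTB₄ measured by RIA or EIA.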

[10] = system: cyclooxygenase (Ovis aries); experiment: The compound was tested for the in vitro inhibition of Prostaglandin G/H synthase of sheep seminal vesicle at a concentration of 100 uM
[11] = biological target: T2, Polyunsaturated fatty acid 5-lipoxygenase (Rattus norvegicus); experiment: The compound was tested for the in vitro inhibition of 5-lipoxygenase (5-lo) from the 20000 g supernatant of RBI-1 cells; NS indicates nonsignificant inhibition at 32 uM concentration; format: cell-based; outline: as §1
[12] = biological target: T2, Polyunsaturated fatty acid 5-lipoxygenase (Rattus norvegicus); experiment: The compound was tested for the in vitro inhibition of 5-lipoxygenase from the 20000 g supernatant of RBI-1 cells; NS indicates nonsignificant inhibition at 32 uM concentration; format: cell-based; outline: as §1
[13] = biological target: T2, Polyunsaturated fatty acid 5-lipoxygenase (Rattus norvegicus); experiment: The compound was tested for the in vitro inhibition of 5-lipoxygenase (5-lo) from the 20000 g supernatant of RBI-1 cells at a concentration of 30 uM; format: cell-based; outline: as §1

SMILES: CCCc1sc(-c2ccccc2)nc1OC(C)=O
IC50 [1]: 530 nM
IC50 [2]: 660 nM

SMILES: O=C1CSC(c2ccccc2)=N1
inhibition [3]: 26%

SMILES: CCCCC(=O)Oc1nc(-c2ccccc2)sc1-c1ccccc1
IC50 [1]: 9100 nM

SMILES: CCCc1sc(-c2ccccc2)nc1OC(=O)OCC
IC50 [9]: 4500 nM
IC50 [2]: 700 nM

SMILES: Oc1nc(-c2ccc(-c3ccccc3)cc2)sc1-c1ccccc1
IC50 [1]: 2200 nM

SMILES: Cc1sc(C(=O)O)nc1O
inhibition [11]: inactive

SMILES: Cc1nc(O)c(C)s1
inhibition [12]: inactive

SMILES: COc1nc(-c2ccccc2)sc1-c1ccccc1
inhibition [11]: inactive

SMILES: CCCCNC(=O)Oc1nc(-c2ccccc2)sc1CCC
IC50 [9]: 5500 nM
IC50 [1]: 24000 nM
IC50 [2]: 800 nM

SMILES: Oc1sc(-c2ccccc2)nc1-c1ccccc1
IC50 [1]: 6900 nM

SMILES: CCCCCC(=O)Oc1nc(-c2ccccc2)sc1-c1ccccc1
IC50 [1]: 1300 nM
IC50 [2]: 500 nM

SMILES: CCCCc1sc(-c2ccccc2)nc1OC(C)=O
IC50 [2]: 500 nM

Results, then the molecule that gave them:

IC50 [2]: 2100 nM
SMILES: COC(=O)Cc1sc(-c2ccccc2)nc1O

inhibition [4]: 6%
inhibition [5]: 52%
inhibition [6]: 0%
SMILES: COC(=O)c1ccc(-c2nc(O)c(C)s2)cc1

IC50 [1]: 14000 nM
SMILES: CC(=O)Oc1nc(-c2ccc(C(=O)O)cc2)sc1C

IC50 [1]: 14000 nM
SMILES: Cc1sc(-c2ccncc2)nc1O

inhibition [4]: 47%
inhibition [7]: 50%
inhibition [8]: 12%
SMILES: Oc1nc(-c2ccccc2)sc1-c1ccccc1

IC50 [1]: 2500 nM
SMILES: Cc1sc(-c2ccc(C(F)(F)F)cc2)nc1O

IC50 [9]: 470 nM
inhibition [7]: 16%
IC50 [1]: 500 nM
inhibition [10]: 20%
inhibition [6]: 0%
SMILES: Oc1nc(-c2ccc(F)cc2)sc1-c1ccccc1

IC50 [1]: 2100 nM
SMILES: Cc1sc(-c2ccccn2)nc1O

IC50 [1]: 16000 nM
SMILES: Cc1sc(-c2cnc3ccccc3c2)nc1O

IC50 [1]: 1400 nM
SMILES: Cc1sc(-c2cccs2)nc1O

IC50 [1]: 15000 nM
SMILES: Cc1sc(-c2ccc(N)cc2)nc1O

IC50 [1]: 2400 nM
SMILES: Cc1sc(-c2ccco2)nc1O

inhibition [12]: inactive
SMILES: Cc1sc(NN)nc1O

IC50 [1]: 1600 nM
SMILES: Cc1sc(-c2ccc([N+](=O)[O-])cc2)nc1O

IC50 [9]: 5100 nM
IC50 [1]: 700 nM
SMILES: Cc1nc(O)c(-c2ccccc2)s1

inhibition [13]: 24%
SMILES: O=C(O)Cc1sc(-c2ccccc2)nc1O

IC50 [1]: 1100 nM
SMILES: COc1ccc(-c2nc(O)c(C)s2)cc1

IC50 [1]: 30000 nM
SMILES: Cc1sc(-c2ccc(C(=O)O)cc2)nc1O
